Source: ChEMBL document CHEMBL3877264, “Quinolidene-rhodanine conjugates: Facile synthesis and biological evaluation” (Eur J Med Chem, 2017)
Values after ≈ are worked out from the molar mass of the structure shown.

What was measured:
[1] = system: Mycobacterium tuberculosis; assay: Growth inhibition of Mycobacterium bovis BCG ATCC 35743 at dormant stage at 25 ug/ml measured after 12 days by nitrate reductase dye based two fold dilution method relative to control; format: functional; details: BCG str. ATCC 35743, 288 h, read-out: GI
Procedure, shortened: (§1)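 M. bovis BCG was grown in Dubos medium and assayed in Mycobacterium pheli minimal medium (pH 6.6), with compounds from DMSO stocks. Incubation lasted 8 days for active and 12 days for dormant cultures. Viability was read by nitrate reductase at 540 nm against cell-free blanks, with vehicle set as 100% growth. Primary screen was at 30, 10 and 3 µg/ml, in triplicate, mean ± SD. MIC was taken from dose-response curves.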

[2] = system: Mycobacterium tuberculosis; assay: Growth inhibition of Mycobacterium bovis BCG ATCC 35743 at dormant stage at 6.25 ug/ml measured after 12 days by nitrate reductase dye based two fold dilution method relative to control; format: functional; details: BCG str. ATCC 35743, 288 h, read-out: GI; procedure, shortened: as §1
Pseudomonas fluorescens [3] = assay: Growth inhibition of Pseudomonas fluorescens NCIM 2036 at 30 ug/ml measured after 8 hrs relative to control; format: functional; details: NCIM 2036, 8 h, read-out: GI
Procedure, shortened: (§2)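 Bacteria grown in LB at 37 °C and 180 rpm to OD 1. Compounds added to wells, then 0.1% inoculum of 1 OD culture (620 nm). Growth read as OD at 620 nm after 8 h for gram-negative and after 12 h for gram-positive strains.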

Pseudomonas fluorescens [4] = assay: Antibacterial activity against Pseudomonas fluorescens NCIM 2036 measured after 8 hrs; format: functional; details: NCIM 2036, 8 h; procedure, shortened: as §2
[5] = Cytotoxicity against human PANC1 cells measured after 48 hrs by MTT assay; format: toxicity, cell-based, PANC-1
[6] = Cytotoxicity against […]-differentiated human THP1 cells assessed as growth inhibition at 100 ug/ml measured after 48 hrs by MTT assay relative to control; format: toxicity, cell-based, THP-1; details: read-out: GI
Procedure, shortened: (§3)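 MTT assay with 48 h compound exposure. THP-1 macrophages made by 24 h PMA treatment. Each concentration tested in triplicate in one experiment. % cytotoxicity = (control−test)/(control−blank)×100, with control = cells + DMSO and blank = medium without cells. IC50 from % survival versus concentration plots.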

Escherichia coli [7] = assay: Growth inhibition of Escherichia coli NCIM 2688 at 30 ug/ml measured after 8 hrs relative to control; format: functional; details: NCIM 2688, 8 h, read-out: GI; procedure, shortened: as §2
[8] = system: Mycobacterium tuberculosis; assay: Growth inhibition of Mycobacterium bovis BCG ATCC 35743 at active stage at 6.25 ug/ml measured after 8 days by nitrate reductase dye based two fold dilution method relative to control; format: functional; details: BCG str. ATCC 35743, 192 h, read-out: GI; procedure, shortened: as §1
Staphylococcus aureus [9] = assay: Growth inhibition of Staphylococcus aureus NCIM 2010 at 3 ug/ml measured after 12 hrs relative to control; format: functional; details: NCIM 2010, 12 h, read-out: GI; procedure, shortened: as §2
[10] = Cytotoxicity against human A549 cells assessed as growth inhibition at 100 ug/ml measured after 48 hrs by MTT assay relative to control; format: toxicity, cell-based; details: read-out: GI
[11] = Cytotoxicity against primary HUVEC assessed as growth inhibition at 100 ug/ml measured after 48 hrs by MTT assay relative to control; format: toxicity, cell-based; details: human, read-out: GI
[12] = system: Mycobacterium tuberculosis; assay: Growth inhibition of Mycobacterium tuberculosis H37Ra ATCC 25177 at dormant stage at 0.78 ug/ml measured after 12 days by XTT dye based two fold dilution method relative to control; format: functional; details: H37Ra ATCC 25177, 288 h, read-out: GI
Procedure, shortened: (§4)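 MTB H37Ra was grown in Dubos medium, then exposed in Mycobacterium pheli minimal medium (pH 6.6) to compounds dissolved in DMSO. The assay ended on day 8 (active) or day 12 (dormant). Viable cells were measured by XTT reduction menadione assay at 470 nm, blank-corrected, relative to vehicle control. Triplicates were expressed as mean ± SD. MIC came from dose-response curves.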

Escherichia coli [13] = assay: Antibacterial activity against Escherichia coli NCIM 2688 measured after 8 hrs; format: functional; details: NCIM 2688, 8 h; procedure, shortened: as §2
Bacillus subtilis [14] = assay: Growth inhibition of Bacillus subtilis NCIM 2079 at 10 ug/ml measured after 12 hrs relative to control; format: functional; details: NCIM 2079, 12 h, read-out: GI; procedure, shortened: as §2
[15] = system: Mycobacterium tuberculosis; assay: Growth inhibition of Mycobacterium tuberculosis H37Ra ATCC 25177 at active stage at 3.13 ug/ml measured after 8 days by XTT dye based two fold dilution method relative to control; format: functional; details: H37Ra ATCC 25177, 192 h, read-out: GI; procedure, shortened: as §4
[16] = system: Mycobacterium tuberculosis; assay: Growth inhibition of Mycobacterium bovis BCG ATCC 35743 at active stage at 50 ug/ml measured after 8 days by nitrate reductase dye based two fold dilution method relative to control; format: functional; details: BCG str. ATCC 35743, 192 h, read-out: GI
[17] = Cytotoxicity against human THP1 cells assessed as growth inhibition at 100 ug/ml measured after 48 hrs by MTT assay relative to control; format: toxicity, cell-based, THP-1; details: read-out: GI; procedure, shortened: as §3
[18] = system: Mycobacterium tuberculosis; assay: Growth inhibition of Mycobacterium tuberculosis H37Ra ATCC 25177 at active stage at 12.5 ug/ml measured after 8 days by XTT dye based two fold dilution method relative to control; format: functional; details: H37Ra ATCC 25177, 192 h, read-out: GI
[19] = system: Mycobacterium tuberculosis; assay: Growth inhibition of Mycobacterium bovis BCG ATCC 35743 at active stage at 12.5 ug/ml measured after 8 days by nitrate reductase dye based two fold dilution method relative to control; format: functional; details: BCG str. ATCC 35743, 192 h, read-out: GI
Aspergillus flavus = assay: Antifungal activity against Aspergillus flavus NCIM 539 by standard agar method; format: functional
Procedure, shortened: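 MICs determined by standard agar method; DMSO as solvent control.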

[20] = Selectivity index, ratio of GI50 for human THP1 cells to MIC for Mycobacterium tuberculosis H37Ra ATCC 25177 at dormant stage; format: toxicity, cell-based, THP-1; details: read-out: Selectivity Index
Procedure, shortened: (§5)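 SI is the cell-line GI50 divided by the dormant-stage mycobacterial MIC. […] THP-1 macrophages were PMA-differentiated for 24 h.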

[21] = Selectivity index, ratio of GI50 for human HeLa cells to MIC for Mycobacterium tuberculosis H37Ra ATCC 25177 at dormant stage; format: toxicity, cell-based; details: read-out: Selectivity Index; procedure, shortened: as §5
Bacillus subtilis [22] = assay: Growth inhibition of Bacillus subtilis NCIM 2079 at 3 ug/ml measured after 12 hrs relative to control; format: functional; details: NCIM 2079, 12 h, read-out: GI; procedure, shortened: as §2
[23] = system: Mycobacterium tuberculosis; assay: Growth inhibition of Mycobacterium tuberculosis H37Ra ATCC 25177 at dormant stage at 1.56 ug/ml measured after 12 days by XTT dye based two fold dilution method relative to control; format: functional; details: H37Ra ATCC 25177, 288 h, read-out: GI; procedure, shortened: as §4
[24] = system: Mycobacterium tuberculosis; assay: Growth inhibition of Mycobacterium bovis BCG ATCC 35743 at dormant stage at 50 ug/ml measured after 12 days by nitrate reductase dye based two fold dilution method relative to control; format: functional; details: BCG str. ATCC 35743, 288 h, read-out: GI; procedure, shortened: as §1
Staphylococcus aureus [25] = assay: Growth inhibition of Staphylococcus aureus NCIM 2010 at 10 ug/ml measured after 12 hrs relative to control; format: functional; details: NCIM 2010, 12 h, read-out: GI; procedure, shortened: as §2
[26] = system: Mycobacterium tuberculosis; assay: Growth inhibition of Mycobacterium tuberculosis H37Ra ATCC 25177 at active stage at 6.25 ug/ml measured after 8 days by XTT dye based two fold dilution method relative to control; format: functional; details: H37Ra ATCC 25177, 192 h, read-out: GI; procedure, shortened: as §4
[27] = system: Mycobacterium tuberculosis; assay: Growth inhibition of Mycobacterium bovis BCG ATCC 35743 at dormant stage at 30 ug/ml measured after 12 days by nitrate reductase dye based two fold dilution method relative to control; format: functional; details: BCG str. ATCC 35743, 288 h, read-out: GI; procedure, shortened: as §1
[28] = system: Mycobacterium tuberculosis; assay: Growth inhibition of Mycobacterium tuberculosis H37Ra ATCC 25177 at active stage measured after 8 days by XTT dye based two fold dilution method; format: functional; details: H37Ra ATCC 25177, 192 h; procedure, shortened: as §4

SMILES	inhibition of growth at 30 µg/mL (Pseudomonas fluorescens [3])	MIC (Pseudomonas fluorescens [4])	GI50 at 48 h [5]	inhibition at 48 h, 100 ug/ml [6]	inhibition of growth at 30 µg/mL (Escherichia coli [7])	inhibition of growth at 3 µg/mL (Staphylococcus aureus [9])	inhibition at 48 h, 100 ug/ml [10]	inhibition at 48 h, 100 ug/ml [11]	inhibition of growth at 0.78 µg/mL [12]	MIC (Escherichia coli [13])	inhibition of growth at 10 µg/mL (Bacillus subtilis [14])	inhibition of growth at 3.13 µg/mL [15]	inhibition at 48 h, 100 ug/ml [17]	inhibition of growth at 12.5 µg/mL [18]	MIC (Aspergillus flavus)	selectivity ratio [20]	selectivity ratio [21]	inhibition of growth at 3 µg/mL (Bacillus subtilis [22])	inhibition of growth at 1.56 µg/mL [23]	inhibition of growth at 10 µg/mL (Staphylococcus aureus [25])	other results
O=C1NC(=S)S/C1=C\c1cc2cc(F)ccc2nc1Cl	50.2%	> 30 µg/mL	> 100 µg/mL	19.2%	46.4%	45.3%	40%	34.2%	-24.1%	> 30 µg/mL	2.58%	52.6%	26.3%	99.9%	12.5 µg/mL (≈ 38.5 µM)	5.6	5.6	-6.11%	-0.73%	71.3%	inhibition of growth at 25 µg/mL [1]: 100%; inhibition of growth at 6.25 µg/mL [2]: 100%; inhibition of growth at 6.25 µg/mL [8]: 99.5%; inhibition of growth at 50 µg/mL [16]: 99%; inhibition of growth at 12.5 µg/mL [19]: 98.3%; inhibition of growth at 50 µg/mL [24]: 100%; inhibition of growth at 6.25 µg/mL [26]: 96.2%; inhibition of growth at 30 µg/mL [27]: 76.5%
CCOc1ccc2nc(Cl)c(/C=C3\SC(=S)NC3=O)cc2c1	76%	> 30 µg/mL	> 100 µg/mL	35.1%	28%	42.7%	23.9%	33%	-39.5%	> 30 µg/mL	-7.03%	94.8%	28.6%	101%	50 µg/mL (≈ 143 µM)	28.6	28.6	-34%	-9.88%	46.8%	IC50 [28]: 1.9 µg/mL (≈ 5.42 µM); IC90 [28]: 2.8 µg/mL (≈ 7.98 µM); inhibition of growth at 25 µg/mL [1]: 100%; inhibition of growth at 6.25 µg/mL [2]: 101%; inhibition of growth at 6.25 µg/mL [8]: 101%; inhibition of growth at 50 µg/mL [16]: 98.1%; inhibition of growth at 12.5 µg/mL [19]: 98.2%; inhibition of growth at 50 µg/mL [24]: 99.6%; inhibition of growth at 6.25 µg/mL [26]: 104%; inhibition of growth at 30 µg/mL [27]: 94.5%
Cc1cccc2cc(/C=C3\SC(=S)N(CC(=O)O)C3=O)c(Cl)nc12	54.8%	> 30 µg/mL	> 100 µg/mL	25%	-0.186%	-24.6%	15.6%	34%	-43.4%	> 30 µg/mL	-19.6%	-10.2%	32.3%	22%	100 µg/mL (≈ 264 µM)	5	5	-3.67%	15.7%	-4.38%	IC50 [28]: 21.2 µg/mL (≈ 56 µM); IC90 [28]: 27.3 µg/mL (≈ 72.1 µM); inhibition of growth at 6.25 µg/mL [26]: 12.9%; inhibition of growth at 30 µg/mL [27]: 70%
